Laboratory results: ChEMBL document CHEMBL3352255, “Tailor-made fluorescent trilobolide to study its biological relevance” (J Med Chem, 2014)
Calls of active or inactive are those of the source. No cut-off for these calls is given here.

Tests used:
MCF7 [1] = test: Cytotoxicity against human MCF7 cells after 24 hrs by WST-1 assay; type: functional, cell-based; details: MCF7, 24 h
How it was run: (§1)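 Dark cytotoxicity (no light exposure) by WST-1 tetrazolium-to-formazan conversion reflecting metabolic activity; compounds tested at concentrations up to 50 μM for 24, 48 or 72 h; IC50 taken as concentration giving 50% inhibition of cell viability.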

U2OS [2] = test: Cellular uptake in human U2OS cells at 5 uM after 24 hrs by fluorescence microscopy; type: ADME, cell-based
How it was run: (§2)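 Live-cell fluorescence microscopy of Bodipy-labelled conjugates (green emission), 5 μM, uptake followed at 10, 20, 40 min and 1, 3, 5, 24 h. Cells stained with Bodipy dye alone served as control for dye-driven localization.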

[3] = Cellular uptake in human PC3 cells at 5 uM after 24 hrs by fluorescence microscopy; type: ADME, cell-based; details: pc-3, 24 h; how it was run: as §2
C2C12 [4] = test: Cytotoxicity against mouse C2C12 cells after 48 hrs by WST-1 assay; type: functional, cell-based; details: C2C12, 48 h; how it was run: as §1
A549 = test: Cellular uptake in human A549 cells at 5 uM after 24 hrs by fluorescence microscopy; type: ADME, cell-based; details: a549, 24 h; how it was run: as §2
C2C12 [5] = test: Cytotoxicity against mouse C2C12 cells after 72 hrs by WST-1 assay; type: functional, cell-based; details: C2C12, 72 h; how it was run: as §1
[6] = Cytotoxicity against human MIAPaCa2 cells after 48 hrs by WST-1 assay; type: functional, cell-based; details: MIA PaCa-2, 48 h; how it was run: as §1
HeLa = test: Cellular uptake in human HeLa cells at 5 uM after 24 hrs by fluorescence microscopy; type: ADME, cell-based; how it was run: as §2
[7] = Cytotoxicity against rat peritoneal cells assessed as reduction in cell viability at 40 uM after 24 hrs by WST-1 assay; type: cell-based
HT-29 [8] = test: Cytotoxicity against human HT-29 cells after 48 hrs by WST-1 assay; type: functional, cell-based; details: HT-29, 48 h; how it was run: as §1
[9] = Cytotoxicity against human MIAPaCa2 cells after 72 hrs by WST-1 assay; type: functional, cell-based; details: MIA PaCa-2, 72 h; how it was run: as §1
C2C12 [10] = test: Cellular uptake in mouse C2C12 cells at 5 uM after 24 hrs by fluorescence microscopy; type: ADME, cell-based; details: c2c12, 24 h; how it was run: as §2
[11] = Cellular uptake in HEK293T cells at 5 uM after 24 hrs by fluorescence microscopy; type: ADME, cell-based; details: human, hek-293t; how it was run: as §2
[12] = Cytotoxicity against human MIAPaCa2 cells after 24 hrs by WST-1 assay; type: functional, cell-based; details: MIA PaCa-2, 24 h; how it was run: as §1
HT-29 [13] = test: Cytotoxicity against human HT-29 cells after 24 hrs by WST-1 assay; type: functional, cell-based; details: HT-29, 24 h; how it was run: as §1
U2OS [14] = test: Cytotoxicity against human U2OS cells after 72 hrs by WST-1 assay; type: functional, cell-based; how it was run: as §1
MCF7 [15] = test: Cytotoxicity against human MCF7 cells after 48 hrs by WST-1 assay; type: functional, cell-based; details: MCF7, 48 h; how it was run: as §1
LNCaP [16] = test: Cytotoxicity against human LNCAP cells after 72 hrs by WST-1 assay; type: functional, cell-based; how it was run: as §1
[17] = Cytotoxicity against rat peritoneal cells assessed as reduction in cell viability at 40 uM after 24 hrs by WST-1 assay
Rattus norvegicus [18] = species on record: Rattus norvegicus; test: Induction of LPS-induced NO production in rat peritoneal cells after 24 hrs using DAR-2 probe by fluorescence assay; type: functional, cell-based
LNCaP [19] = test: Cytotoxicity against human LNCAP cells after 48 hrs by WST-1 assay; type: functional, cell-based; how it was run: as §1
U2OS [20] = test: Cytotoxicity against human U2OS cells after 48 hrs by WST-1 assay; type: functional, cell-based; how it was run: as §1
LNCaP [21] = test: Cytotoxicity against human LNCAP cells after 24 hrs by WST-1 assay; type: functional, cell-based; how it was run: as §1
MCF7 [22] = test: Cytotoxicity against human MCF7 cells after 72 hrs by WST-1 assay; type: functional, cell-based; details: MCF7, 72 h; how it was run: as §1
LNCaP [23] = test: Cellular uptake in human LNCAP cells at 5 uM after 24 hrs by fluorescence microscopy; type: ADME, cell-based; how it was run: as §2
HT-29 [24] = test: Cytotoxicity against human HT-29 cells after 72 hrs by WST-1 assay; type: functional, cell-based; details: HT-29, 72 h; how it was run: as §1
MCF7 [25] = test: Cellular uptake in human MCF7 cells at 5 uM after 24 hrs by fluorescence microscopy; type: ADME, cell-based; details: mcf7, 24 h
[26] = Cytotoxicity against human PC3 cells after 48 hrs by WST-1 assay; type: functional, cell-based; details: PC-3, 48 h; how it was run: as §1
[27] = Cytotoxicity against human PC3 cells after 72 hrs by WST-1 assay; type: functional, cell-based; details: PC-3, 72 h; how it was run: as §1
[28] = Cellular uptake in human MIAPaCa2 cells at 5 uM after 24 hrs by fluorescence microscopy; type: ADME, cell-based; details: mia paca-2, 24 h; how it was run: as §2
C2C12 [29] = test: Cytotoxicity against mouse C2C12 cells after 24 hrs by WST-1 assay; type: functional, cell-based; details: C2C12, 24 h; how it was run: as §1
U2OS [30] = test: Cytotoxicity against human U2OS cells after 24 hrs by WST-1 assay; type: functional, cell-based; how it was run: as §1
[31] = Cytotoxicity against human PC3 cells after 24 hrs by WST-1 assay; type: functional, cell-based; details: PC-3, 24 h; how it was run: as §1
PC-3 = test: Induction of LPS-induced NO production in human PC3 cells at 40 uM after 24 hrs using DAR-2 probe by fluorescence assay; type: functional, cell-based
How it was run: (§3)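 NO in living cells (PC-3, LNCaP, MCF-7, U-2 OS) was imaged by fluorescence microscopy with the NO-specific red-emitting probe DAR-2 after compound stimulation.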

[32] = Cellular uptake in Endoplasmic reticulum of human U2OS cells at 1 uM after 1 hr by fluorescence microscopy; type: ADME, cell-based
How it was run: (§4)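 Live-cell fluorescence microscopy of cells exposed to Bodipy-labelled conjugates at 1 μM for 1 h. ER was co-stained with ER-Tracker Blue-White DPX (100 nM, 20 min) to check colocalisation. A Bodipy dye-only stain served as control.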

LNCaP [33] = test: Induction of LPS-induced NO production in human LNCAP cells at 40 uM after 24 hrs using DAR-2 probe by fluorescence assay; type: functional, cell-based; how it was run: as §3
U2OS [34] = test: Induction of LPS-induced NO production in human U2OS cells at 40 uM after 24 hrs using DAR-2 probe by fluorescence assay; type: functional, cell-based; how it was run: as §3
[35] = Cellular uptake in Endoplasmic reticulum of human HeLa cells at 1 uM after 1 hr by fluorescence microscopy; type: ADME, cell-based; how it was run: as §4
MCF7 [36] = test: Induction of LPS-induced NO production in human MCF7 cells at 40 uM after 24 hrs using DAR-2 probe by fluorescence assay; type: functional, cell-based; how it was run: as §3
[37] = Cytotoxicity against rat peritoneal cells assessed as reduction in cell viability at 10 uM after 24 hrs by WST-1 assay; type: cell-based
[38] = Cellular uptake in Endoplasmic reticulum of human LNCAP cells at 1 uM after 1 hr by fluorescence microscopy; type: ADME, cell-based; how it was run: as §4
[39] = Cellular uptake in Endoplasmic reticulum of human PC3 cells at 1 uM after 1 hr by fluorescence microscopy; type: ADME, cell-based; details: pc-3, 1 h; how it was run: as §4
Rattus norvegicus [40] = species on record: Rattus norvegicus; test: Induction of TNFalpha production in rat peritoneal cells at 0.01 to 40 uM after 24 hrs by ELISA; type: functional, cell-based

Structure (SMILES)	IC50 (MCF7 [1])	IC50 (C2C12 [4])	IC50 (C2C12 [5])	IC50 [6]	IC50 (HT-29 [8])	IC50 [9]	IC50 [12]	IC50 (HT-29 [13])	IC50 (U2OS [14])	IC50 (MCF7 [15])	IC50 (LNCaP [16])	IC50 (LNCaP [19])	IC50 (U2OS [20])	IC50 (LNCaP [21])	IC50 (MCF7 [22])	IC50 (HT-29 [24])	IC50 [26]	IC50 [27]	IC50 (C2C12 [29])	IC50 (U2OS [30])	further results
C/C=C(/C)C(=O)O[C@@H]1C[C@H]2C(=C1C)[C@@H]1OC(=O)[C@@](C)(O)[C@@]1(O)[C@@H](OC(=O)CCOCCOCCOCCOCCOCCOCCOCCOCCOCCOCCn1cc(COc3ccc(C4=C5C=CC=[N+]5[B-](F)(F)n5cccc54)cc3)nn1)C[C@]2(C)OC(C)=O	> 50 µM	> 50 µM	> 50 µM	50 µM	> 50 µM	41.1 µM	> 50 µM	> 50 µM	> 50 µM	48 µM	> 50 µM	> 50 µM	> 50 µM	> 50 µM	47.3 µM	> 50 µM	> 50 µM	> 50 µM	> 50 µM	> 50 µM	Drug uptake (U2OS [2]): Not Active; Drug uptake [3]: Not Active; Drug uptake (A549): Not Active; Drug uptake (HeLa): Not Active; Activity [7]: Non-toxic; Drug uptake (C2C12 [10]): Not Active; Drug uptake [11]: Not Active; Activity [17]: Non-toxic; Activity (Rattus norvegicus [18]): Dose-dependent effect; Drug uptake (LNCaP [23]): Not Active; Drug uptake (MCF7 [25]): Not Active; Drug uptake [28]: Not Active; IC50 [31]: > 50 µM
C/C=C(/C)C(=O)O[C@@H]1C[C@H]2C(=C1C)[C@@H]1OC(=O)[C@@](C)(O)[C@@]1(O)[C@@H](OC(=O)[C@@H](C)CC)C[C@]2(C)OC(C)=O	0.2 µM	1 µM	0.3 µM	6 µM	9.8 µM	1.5 µM	17.4 µM	41.4 µM	0.7 µM	2.5 µM	0.4 µM	0.5 µM	0.2 µM	3.4 µM	2.1 µM	9.5 µM	1.3 µM	0.5 µM	4 µM	12.5 µM	Activity (PC-3): Active; Drug uptake [32]: Active; Activity (LNCaP [33]): Active; Activity (U2OS [34]): Active; Drug uptake [35]: Active; Activity (MCF7 [36]): Active; Activity [37]: 65%; Drug uptake [38]: Active; Drug uptake [39]: Active; IC50 [31]: 9.6 µM
C/C=C(/C)C(=O)O[C@@H]1C[C@H]2C(=C1C)[C@@H]1OC(=O)[C@@](C)(O)[C@@]1(O)[C@@H](OC(=O)Cn1cc(COc3ccc(C4=C5C=CC=[N+]5[B-](F)(F)n5cccc54)cc3)nn1)C[C@]2(C)OC(C)=O	> 50 µM	> 50 µM	> 50 µM	> 50 µM	> 50 µM	> 50 µM	> 50 µM	> 50 µM	> 50 µM	> 50 µM	> 50 µM	3.5 µM	> 50 µM	> 50 µM	> 50 µM	> 50 µM	2.9 µM	3.2 µM	> 50 µM	> 50 µM	Drug uptake (U2OS [2]): Not Active; Drug uptake [3]: Not Active; Drug uptake (A549): Not Active; Drug uptake (HeLa): Not Active; Activity [7]: Non-toxic; Drug uptake (C2C12 [10]): Not Active; Drug uptake [11]: Not Active; Activity [17]: Non-toxic; Activity (Rattus norvegicus [18]): Dose-dependent effect; Drug uptake (LNCaP [23]): Not Active; Drug uptake (MCF7 [25]): Not Active; Drug uptake [28]: Not Active; IC50 [31]: 2.2 µM
F[B-]1(F)n2cccc2C=C2C=CC=[N+]21	> 50 µM	> 50 µM	> 50 µM	> 50 µM	> 50 µM	> 50 µM	> 50 µM	> 50 µM	> 50 µM	> 50 µM	> 50 µM	> 50 µM	> 50 µM	> 50 µM	> 50 µM	> 50 µM	3.1 µM	5.6 µM	> 50 µM	> 50 µM	Activity (Rattus norvegicus [40]): inactive; Activity (Rattus norvegicus [18]): inactive; IC50 [31]: 1.5 µM
C/C=C(/C)C(=O)O[C@@H]1C[C@H]2C(=C1C)[C@@H]1OC(=O)[C@@](C)(O)[C@@]1(O)[C@@H](OC(=O)CCOCCOCCOCCOCCn1cc(COCCOCCOCCOCCNC(=O)CCOCCOCCOCCOCCn3cc(COc4ccc(C5=C6C=CC=[N+]6[B-](F)(F)n6cccc65)cc4)nn3)nn1)C[C@]2(C)OC(C)=O	> 50 µM	> 50 µM	> 50 µM	> 50 µM	> 50 µM	> 50 µM	> 50 µM	> 50 µM	> 50 µM	> 50 µM	> 50 µM	> 50 µM	> 50 µM	> 50 µM	> 50 µM	> 50 µM	> 50 µM	> 50 µM	> 50 µM	> 50 µM	Drug uptake (U2OS [2]): Not Active; Drug uptake [3]: Not Active; Drug uptake (A549): Not Active; Drug uptake (HeLa): Not Active; Activity [7]: Non-toxic; Drug uptake (C2C12 [10]): Not Active; Drug uptake [11]: Not Active; Activity [17]: Non-toxic; Activity (Rattus norvegicus [18]): Dose-dependent effect; Drug uptake (LNCaP [23]): Not Active; Drug uptake (MCF7 [25]): Not Active; Drug uptake [28]: Not Active; IC50 [31]: > 50 µM
